Results published in PMC7258337 (Nature metabolism, 2020).

What was measured:
[1] = tested on: DIO C57Bl/6J Wild-type (WT) mice; assay: two-week treatment of DIO GLP-1R WT mice; format: in vivo, mouse
How it was run: (§1)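 Mice were made obese on diet for 8 weeks, then moved to 45% high-fat diet for 2 weeks. Body weight was tracked as % change, with cumulative food intake over days 1–4. Blood and tissues were taken 20 h after the final dose.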

[2] = tested on: mouse primary hepatocytes; assay: mitophagosomes by live cell confocal microscopy; format: cell-based; conditions: 100 nM, 2h
How it was run: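 Primary mouse hepatocytes were kept 1 h at 37°C/5% CO2, then 4 h in fresh isolation medium, then moved to serum-free low-glucose DMEM (10 mM lactate, 2 mM glutamine, 5 mM HEPES, 10 nM dexamethasone). Cells were used 18–24 h post-plating and given 100 nM test compound for 2 h. Live cells were stained with Mitotracker green plus Lysotracker deep red and imaged by confocal microscopy. Mitophagosomes were scored as Lysotracker puncta containing Mitotracker signal.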

[3] = tested on: primary mouse hepatocytes; assay: mRNA levels in primary mouse hepatocytes; format: cell-based; conditions: 1, 10, 100 nM, 4h
How it was run: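 Primary mouse hepatocytes were exposed to test compound at 1, 10 or 100 nM for 4 h, and G6pc, Pck1 and Ppargc1a mRNA were measured. For Ppargc1a, the 100 nM condition was also combined with PKA inhibitor H89 at 10 μM. For G6pc and Pck1, it was combined with H89 at 2.5, 5 or 10 μM. n=3 biologically independent samples; one-way ANOVA with Dunnett post-hoc.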

ob/ob AMLN NASH mice = assay: sub-chronic dosing in ob/ob AMLN NASH model; format: in vivo, mouse
[4] = tested on: primary human hepatocytes from normal or NASH donors; assay: PPARGC1A mRNA in primary human hepatocytes; format: cell-based; conditions: 100 nM, 4 h; healthy and NASH donors
How it was run: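 Primary hepatocytes from normal or NASH human donors, exposed to test compound at 100 nM for 4 h; PPARGC1A transcript measured. n=3 biologically independent samples per group.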

C57Bl/6J DIO male mice = assay: hyperglycemic clamp and stable isotope infusions in DIO C57Bl6J; format: in vivo, mouse
How it was run: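 Twenty-week-old male C57Bl/6J DIO mice were kept on a shifted light cycle (lights on midnight to noon). Arterial and venous catheters were placed 5 days before a hyperglycemic clamp with […] glucose and water tracing.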

[5] = tested on: DIO GLP-1R knock-out (KO) mice; assay: two-week treatment of DIO GLP-1R KO mice; format: in vivo, mouse
How it was run: as §1

[6] = tested on: primary murine hepatocytes; assay: de novo lipogenesis, 3H-acetate lipid incorporation; format: cell-based, mouse; conditions: 100 nM; vs vehicle-treated controls
How it was run: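 Primary murine hepatocytes treated ex vivo with test compound at 100 nM. De novo lipogenesis was measured as ³H-acetate incorporation into lipid: lipids were extracted, and ³H in the lower phase was counted by scintillation. Values are relative to vehicle-treated controls. n=3–6 per treatment, n=9 vehicle.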

[7] = tested on: primary mouse hepatocytes; assay: mitochondrial oxygen consumption; format: cell-based
How it was run: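 Seahorse XFe96 run on primary mouse hepatocytes at 7500 cells/well, recovered overnight, then treated 4 h with 100 nM test compound. Assay medium: DMEM with 5 mM glucose, 4 mM L-glutamine, 2 mM pyruvate, pH 7.4; 30 min CO₂-free preincubation. Stress test used 1 μM oligomycin, 0.5 μM FCCP and 5 μM antimycin A. Basal and maximal OCR normalized to citrate synthase activity. n=3; substrate oxidation n=2.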

[8] = tested on: C57Bl/6J diet induced obese (DIO) male mice; assay: time course study in DIO C57Bl/6J mice, 7 days dosing; format: in vivo, mouse
How it was run: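 On day 7 they were euthanized at time 0, or at 2, 6 or 16 h after a final dose (n=4/group/timepoint). Body weight was tracked as % change from baseline; blood glucose was measured.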

[9] = tested on: C57BL/6J mice fed AMLN diet; assay: sub-chronic dosing in C57Bl/6J AMLN NASH model; format: in vivo, mouse; conditions: for weight loss from baseline: Cotadutide 10, Liraglutide 40 nmol/kg SC, OCA 70 μmol/kg PO, QD 6 weeks; for food intake within the first 4 days: same doses; for animals with reduced fibrosis / animals with reduced fibrosis (number of group): n=12; for mice in which NAS was reduced: vehicle controls 8%
How it was run: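 Male C57BL/6J mice, about 6 weeks old, were fed AMLN diet for 29 weeks (chow controls) before dosing for 6 weeks, n=12/group. Dosing: peptides SC once daily just before lights off; OCA oral. Every mouse got both an SC vehicle (phosphate/propylene glycol/PS-80, pH 7.5) and an oral vehicle (0.5% CMC). Body weight was recorded daily. ipGTT on day 28 after 4 h fast (1.5 g/kg glucose). Terminal blood and liver collected on day 42.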

[10] = serum peptide content by GLP-1R and GcgR cAMP bioassay; format: in vivo, mouse; conditions: 10 nmol/kg SC QD 7 d
How it was run: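 On day 7 they got a final dose and serum was taken at 0, 2, 6 or 16 h (n=4/timepoint). Apparent serum peptide concentration was estimated from cAMP accumulation in CHO K1 cells stably expressing human GLP1R or GcgR, by potency comparison.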

[11] = tested on: C57BL6J diet-induced NASH model; assay: six-week treatment of NASH C57Bl6/J mice; format: in vivo, mouse
[12] = tested on: non-cirrhotic, non-alcoholic steatohepatitis patients; conditions: cited from earlier work

Cotadutide
body weight ([1]; 10 nmol/kg SC QD 14 d (Liraglutide+g1437 5+5 nmol/kg), vs vehicle): significantly reduced | liver lipid content ([1]; 10 nmol/kg SC QD 14 d, terminal): to a greater degree than Liraglutide alone | food intake ([1]; 10 nmol/kg SC QD, first 4 days of dosing): significantly reduced | fasting glucose ([1]; 10 nmol/kg SC QD, vs vehicle): lowered | mitochondrial number [2]: without altering mitochondrial number | mitophagosomes (mitochondria within lysosomes) ([2]; vs vehicle): Increased number | G6pc and Pck1 mRNA [3]: induced | Ppargc1a mRNA [3]: equally increased | weight loss from baseline (ob/ob AMLN NASH mice; Cotadutide 30 nmol/kg, Liraglutide 40 nmol/kg SC QD 6 weeks): 7-8% | plasma C3M and P4NP7S (ob/ob AMLN NASH mice; ELISA): only reduced in Cotadutide-treated mice | resolution of fibrosis, mice (ob/ob AMLN NASH mice; n=7): resolved in all but one | lowering of collagen staining (Col1a1) (ob/ob AMLN NASH mice; not statistically significant): ~ 17% | hepatic transcript levels of Col1a1, Col3a1, Timp1, Ccl2, and Cd68 (ob/ob AMLN NASH mice; relative to AMLN vehicle): significantly reduced | hepatic transcript levels of Mmp9, Il-1b and Tnf (ob/ob AMLN NASH mice; relative to AMLN vehicle): uniquely reducing | CD68 scoring (immune cell infiltration) (ob/ob AMLN NASH mice; terminal): only reduced by Cotadutide treatment | NAS (ob/ob AMLN NASH mice; terminal): reduced | fibrosis stage (ob/ob AMLN NASH mice; terminal): improved only by Cotadutide treatment | hepatic lipid content (ob/ob AMLN NASH mice; terminal): more significant reduction in hepatic lipid content compared to Liraglutide and diet-switch | liver mass (ob/ob AMLN NASH mice; terminal): similarly reduced | liver αSMA, PSR and hydroxyproline (ob/ob AMLN NASH mice; terminal): lowered | plasma ALT (ob/ob AMLN NASH mice; terminal): lowered | hepatic Ppargc1a mRNA (ob/ob AMLN NASH mice; terminal, about 16h post last dose): restored mRNA levels to those of LFD control | hepatic DAGs and ceramides (ob/ob AMLN NASH mice; vs vehicle): only Cotadutide additionally reduced DAGs and ceramides | PPARGC1A transcript levels [4]: significantly increased | de novo lipogenesis during the clamp (palmitate and glyceride synthesis) (C57Bl/6J DIO male mice; 10 nmol/kg SC QD 7 d): reduced | glycogen synthesis stimulated by hyperglycemia (C57Bl/6J DIO male mice; 10 nmol/kg SC QD 7 d): intact | hepatic (endogenous) glucose production during hyperglycemia (C57Bl/6J DIO male mice; 10 nmol/kg SC QD 7 d): suppressed | core hepatic glycogen (C57Bl/6J DIO male mice; 10 nmol/kg SC QD 7 d, fasted): lower core glycogen levels | basal glucose production (C57Bl/6J DIO male mice; fasted, basal state): increased basal glucose production | body weight ([5]; 10 nmol/kg SC QD 14 d (Liraglutide+g1437 5+5 nmol/kg)): not observed | food intake ([5]; first 4 days of dosing): but not in KO mice | de novo lipid synthesis [6]: reduce de novo lipid synthesis | fuel preference ([7]; ex vivo treatment): no effect | basal and maximal respiration rates ([7]; healthy mouse primary hepatocytes, 100 nM, 4h): increased basal and maximal respiration rates | basal and maximal respiratory rates (OCR) ([7]; hepatocytes from ob/ob NASH mice, 100 nM, 4h ex vivo): restored | liver glycogen ([8]; 0-16 h after final dose): rapidly depleted by 6h post Cotadutide but rebounded to normal at 16h | body weight ([8]; 10 nmol/kg SC QD 7 d, vs vehicle): significant weight loss | blood glucose ([8]; smaller study vehicle vs Cotadutide, 2h and 6h post dose): significantly lowered | weight loss from baseline [9]: ~ 8% | glucose tolerance (ipGTT) ([9]; after 4 weeks of dosing): significantly improved by Cotadutide more so than Liraglutide or OCA | plasma insulin at 15 min during the GTT ([9]; after 4 weeks of dosing): increased | food intake within the first 4 days [9]: reduced food intake | hepatic glycogen ([9]; terminal): increase in hepatic glycogen | animals with worsened fibrosis ([9]; terminal vs pre-study biopsy): no animals had worsened fibrosis | animals with reduced fibrosis ([9]; terminal vs pre-study biopsy): 25% | animals with reduced fibrosis (number of group) ([9]; terminal vs pre-study biopsy): 3/12 | liver mass ([9]; terminal, vs vehicle): unchanged liver mass | plasma ALT ([9]; terminal, vs vehicle): reduced ALT levels | mice in which NAS was reduced [9]: 83% | steatosis and inflammation scores and overall NAS, responders ([9]; vs vehicle): significantly more animals with lower steatosis and inflammation scores and overall NAS | serum concentration at 16h [10]: undetectable | time of highest serum concentration ([10]; sampled 0, 2, 6, 16 h after final dose): highest at 2h and 6h | body weight ([11]; 10 nmol/kg SC QD 42 d): reduced body weight similarly to Liraglutide+g1437, but more than either Liraglutide or g1437 alone | glucose excursion in pyruvate tolerance test ([11]; day 14, pyruvate 2g/kg): lower glucose excursion | plasma alanine aminotransferase (ALT) ([11]; end of study): significantly reduced | hepatic glycogen ([11]; terminal): elevated only with Cotadutide treatment | liver triglycerides ([11]; terminal): reduced | fasted insulin ([11]; vs vehicle, Liraglutide and Liraglutide+g1437): lower

CCCCCCCCCCCCCCCC(=O)N[C@@H](CCC(=O)NCCCC[C@H](NC(=O)[C@H](C)NC(=O)[C@H](C)NC(=O)[C@H](CCC(N)=O)NC(=O)CNC(=O)[C@H](CCC(=O)O)NC(=O)[C@H](CC(C)C)NC(=O)[C@H](Cc1ccc(O)cc1)NC(=O)[C@H](CO)NC(=O)[C@H](CO)NC(=O)[C@@H](NC(=O)[C@H](CC(=O)O)NC(=O)[C@H](CO)NC(=O)[C@@H](NC(=O)[C@H](Cc1ccccc1)NC(=O)[C@@H](NC(=O)CNC(=O)[C@H](CCC(=O)O)NC(=O)[C@H](C)NC(=O)[C@@H](N)Cc1cnc[nH]1)[C@@H](C)O)[C@@H](C)O)C(C)C)C(=O)N[C@@H](CCC(=O)O)C(=O)N[C@@H](Cc1ccccc1)C(=O)N[C@H](C(=O)N[C@@H](C)C(=O)N[C@@H](Cc1c[nH]c2ccccc12)C(=O)N[C@@H](CC(C)C)C(=O)N[C@H](C(=O)N[C@@H](CCCNC(=N)N)C(=O)NCC(=O)N[C@@H](CCCNC(=N)N)C(=O)NCC(=O)O)C(C)C)[C@@H](C)CC)C(=O)O [Liraglutide, reference compound]
pharmacokinetics compared with Cotadutide, in words [10]: longer bioavailability

CC[C@H]1[C@@H](O)[C@@H]2[C@H](CC[C@]3(C)[C@@H]([C@H](C)CCC(=O)O)CC[C@@H]23)[C@@]2(C)CC[C@@H](O)C[C@@H]12 [OCA, Obeticholic acid, reference compound]
patients with a reduction in NAS ([12]; placebo 12%): 20% | patients with reduction in fibrosis stage ([12]; placebo 17%): 35% | weight loss from baseline [9]: ~ 3% | plasma insulin at 15 min during the GTT ([9]; after 4 weeks of dosing): no effect | food intake within the first 4 days [9]: no effect | animals with reduced fibrosis ([9]; terminal vs pre-study biopsy): 8.3% | animals with reduced fibrosis (number of group) ([9]; terminal vs pre-study biopsy): 1/12 | liver mass ([9]; terminal, vs vehicle): only reducing liver mass | mice in which NAS was reduced [9]: 75% | steatosis and inflammation scores and overall NAS, responders ([9]; vs vehicle): significantly more animals with lower steatosis and inflammation scores and overall NAS
